Assay results as given in PubChem BioAssay AID504486 (The Scripps Research Institute Molecular Screening Center, 2011).
The source made the active and inactive calls.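 The calls were made as follows: active = mass spectrometry shows covalent labeling of the catalytic serine in PAFAH2, a platelet-activating factor hydrolase; inactive = no covalent labeling of that serine detected.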

Biological target: Platelet-activating factor acetylhydrolase 2, cytoplasmic (Homo sapiens) (UniProt Q99487)
Test: PAFAH2 active-site binding mode – biophysical, LC-MS/MS, purified enzyme, mechanism study for PAFAH2 inhibitor project, late-stage follow-up (AID 504486)
Settings: purified PAFAH2, LC-MS/MS active-site serine labeling
Procedure, shortened: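 Read-out: Active-site serine covalent modification, yes or no | Assay system: Purified human recombinant PAFAH2 enzyme | Control set: DMSO-only enzyme sample | Measured by: LC-MS/MS of tryptic peptides, searching for +97.053 Da serine adduct | Incubation: 30 min compound exposure at room temperature | Compound dosing: Single dose, 200 µM final inhibitor, DMSO vehicle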

**Q.** Which outcome does the source give for `O=C(N1CCCC1)n1ncc(-c2ccc(-c3ccccc3)cc2)n1` here?
**A.** active
